Rows were chosen to be rich in hits. Some 2.3% of all compounds tested hit in one or more screens of this group.
Bfl-1 A1 inh: caspase 3/7 activation in MEF A1-2A-BIM cells, primary screen, A1 inhibitor project, cell-based, luminescence, HTS; Caspase-Glo 3/7 luminescence, 3 h; percent of clofoctol response, vehicle zero; caspase activation, % (concentration not given with the values); actives 0.066% (n = 330,000); AID 2462, 2010;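 active = over half of replicate activation scores above 10%, or exactly half above 10 with the replicate mean above 10; inconclusive = replicate mean below 10 yet half the replicates above 10; inactive = over half of replicates below 10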
HIF act: HIF pathway transcriptional activators, primary screen, cell-based, U2OS HRE-luciferase, luminescence. actives 0.32% (n = 300,000). U2OS HRE-luciferase reporter; normalized: DMSO 0%, desferrioxamine 100%. activation, % at 7.5 µM (by protocol);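 active = mean activation of at least 10% of the iron chelator positive control signal, with at least half of replicates also reaching 10%; inconclusive = mean and replicate majority disagree about reaching 10%; inactive = mean and most replicates under 10%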
Beta cell apopt: inhibitors of cytokine-induced beta cell apoptosis, primary screen, luminescence; INS-1E cytokine-induced death, ATP luminescence, 48 h; percent of positive-control rescue, neutral wells zero; protection from apoptosis, % (test concentration not listed); actives 0.8% (n = 300,000); AID 435005, 2010;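 active = Every replicate reaches about 75%, or at least half do and their mean reaches it too, limit read from the data; inconclusive = At least half of replicates reach the limit but their mean does not; inactive = Under half of replicates reach the limit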;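 also: higher means more ATP so stronger rescue from cytokine killing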
T cruzi inh: inhibitors of intracellular T. cruzi growth, primary screen, luminescence, NIH3T3 host cells; T. cruzi beta-gal in NIH3T3, 90 h; inhibition, % (concentration not given with the values); actives 1.4% (n = 300,000); AID 1885, 2009;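 active = mean inhibition across valid replicates above about 55%, limit read from the data; inconclusive = mean below that limit but half or more replicates reach it; inactive = mean below it, under half of replicates reach it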;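 also: signal also drops with host cell toxicity which is not excluded here; higher percent means less beta-gal luminescence so fewer parasites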
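System: mouse NIH/3T3 fibroblasts infected with β-gal-expressing T. cruzi Tulahuen C4 / Input: NIH/3T3 cells, 5,000 per well / Buffer or medium: Low-serum DMEM with 2% FBS / Probe or stimulus: 5000 reporter trypomastigotes per well / Schedule: ≥90 h infection period, 3 h prior cell attachment / Measured by: GalScreen luminescence, 60 min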
KLF5 inh: KLF5 expression inhibitors, primary screen, DLD-1 cells, luminescence; inhibition, % at 5 µM; DLD-1 KLF5 promoter-luciferase reporter; AID 1700, 2009; actives 0.23% (n = 290,000);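 active = inhibition above a per-plate limit of that plate's mean compound inhibition plus 3 SD, cut at about 60% in these data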;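 also: higher means less KLF5 promoter-driven luciferase light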
KLF5 confirm: KLF5 expression inhibitors, confirmation, DLD-1 cells, luminescence | shares compounds with KLF5 inh | DLD-1 KLF5 promoter firefly luciferase reporter | inhibition, % at 4 µM | actives 79% (n = 610);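 active = inhibition above a set limit taken from the earlier primary screen, cut at about 63% in these data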
IEC-6 tox: cytotoxicity in rat IEC-6 cells, cytotoxicity control for KLF5 inhibitor project, cell-based, luminescence, triplicate; actives 56% (n = 610); AID 1905, 2009; inhibition, % at 4 µM; IEC-6 rat intestinal cells, viability luminescence; shares compounds with KLF5 inh; in the data active = inhibition above about 23%;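 also: cells exposed to compounds for 48 hours before viability read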
Of the large screens only hits and unclear results are named; the others gave an inactive call (follow-up assays come after a bar, where shown).

Oc1[nH]c2ccc(Br)cc2c1N=NC(=S)N1CCOCC1	HIF act 161.3, Beta cell apopt 108.1, T cruzi inh 55.0, KLF5 inh 75.4 | KLF5 confirm 85.2 | IEC-6 tox 56.3
Cc1ccc(OCc2ccc(C(=O)Nc3nc4ccccc4n3Cc3ccccc3)o2)c([N+](=O)[O-])c1	none
c1ccc(-c2cc3c(N4CCN(c5ccccc5)CC4)ncnc3s2)cc1	none
CC1CCN(Cc2c(C(=O)N/N=C/c3ccccc3O)nnn2-c2nonc2N)CC1	HIF act 30.7, Beta cell apopt 95.4, T cruzi inh inconclusive, KLF5 inh 70.2 | KLF5 confirm 85.1 | IEC-6 tox inactive
O=C1c2cccc3cc([N+](=O)[O-])cc(c23)C(=O)N1c1nncs1	none (no result: KLF5 inh)
CC(=O)NC(c1ccc(C(C)C)cc1)c1ccc2cccnc2c1O (stereo unspecified)	HIF act 163.3, Beta cell apopt 89.7, T cruzi inh 56.2, KLF5 inh 81.2 | KLF5 confirm 82.2 | IEC-6 tox 82.8
CC(=O)C1C(=O)C=C(c2cccs2)CC1c1ccccc1 (stereo unspecified)	none
C/C(=N\NC(=O)c1c(Cl)c(C)nn1C)c1ccc(NC(=O)C2CCC2)cc1	KLF5 inh 65.3 | KLF5 confirm 82.8 | IEC-6 tox 59.9
Cc1ccc(NC(=O)CN(C)C(=O)COC(=O)c2nc3nccc(C)n3n2)cc1	none (no result: HIF act, T cruzi inh, KLF5 inh)
COc1cc(/C=N/NS(=O)(=O)c2ccc3ccccc3c2)ccc1OCc1ccc(C(=O)O)cc1	KLF5 inh 65.3 | KLF5 confirm inactive | IEC-6 tox inactive
O=C(O)CSCC(=O)Nc1ccc(C2CCCCC2)cc1	KLF5 inh 74.9 | KLF5 confirm 77.1 | IEC-6 tox inactive
CCOC(=O)CNC(c1ccccc1)c1cc(Br)ccc1NC(=O)CCN1CCOCC1 (stereo unspecified)	T cruzi inh inconclusive
COc1ccc(OC)c(Nc2c3ccccc3nc3ccccc23)c1	none
O=C(Nc1ccc(Cl)cn1)c1cccc2c(Br)cccc12	KLF5 inh 62.4 | KLF5 confirm inactive | IEC-6 tox inactive
COCCn1c(C)cc(C2=NNC(=Nc3ccccc3F)SC2)c1C	KLF5 inh 88.6 | KLF5 confirm inactive | IEC-6 tox inactive
COCCC(=O)Nc1ccc2c(c1)CN(C(=O)c1ccc(CSC)o1)CC2	none
CCN(CC)c1ccc(NC(=O)c2cc(OC)cc(OC)c2)c(C)c1	KLF5 inh 75 (no result: Bfl-1 A1 inh, Beta cell apopt) | KLF5 confirm 79 | IEC-6 tox 60
CCOc1ccccc1C(=O)OCC(=O)NCC1CCCCC1	none (no result: KLF5 inh)
CCC(C)NC(=O)CSc1nnc(-c2cc(OC)c(OC)c(OC)c2)c(-c2cc(OC)c(OC)c(OC)c2)n1 (stereo unspecified)	none
C/C(=N\NC(=O)c1n[nH]c2c1CCC2)c1cccs1	KLF5 inh 74.7 | KLF5 confirm 70.7 | IEC-6 tox inactive
COc1cc(C(=O)Nc2sc3c(c2C(=O)O)CCC(C)C3)cc(OC)c1OC (stereo unspecified)	KLF5 inh 74 | KLF5 confirm inactive | IEC-6 tox inactive
c1ccc(-c2ccc(-c3nc(-c4ccccn4)no3)cc2)cc1	KLF5 inh 83.6 (no result: HIF act) | KLF5 confirm 104.4 | IEC-6 tox inactive
O=C(CSc1ccccc1)N1CCN(c2ccc(F)cc2)CC1	none (no result: KLF5 inh)
O=C(NC(=S)Nc1nc(-c2cccc3ccccc23)cs1)c1cc2ccccc2o1	none
CCOc1ncccc1C(=O)N1CCN(c2cc(Cl)ccc2C)CC1	KLF5 inh 68 | KLF5 confirm 78 | IEC-6 tox 64
CCOc1cccc(C(=O)Nc2ccc(NC(=O)c3cc4ccccc4o3)c(OC)c2)c1	none
O=C(Nc1nc2cc3c(cc2s1)OCCO3)C1=COCCO1	KLF5 inh 96 | KLF5 confirm 92 | IEC-6 tox inactive
CCCc1nc2c(=O)n(C)c(=O)nc-2n(C)n1	KLF5 inh 72 (no result: Bfl-1 A1 inh, HIF act, Beta cell apopt, T cruzi inh) | KLF5 confirm 112 | IEC-6 tox 49
O=C(O)c1ccc(N/N=C/c2c(F)cccc2Cl)cc1	KLF5 inh 66 | KLF5 confirm inactive | IEC-6 tox inactive

Bioassay records (PubChem)
